{"data": "Published values from different studies", "observed": "enzyme activity", "mode": "inhibitor", "gag-pol reverse transcriptase": "Gag-Pol polyprotein, reverse transcriptase (gag-pol, Human immunodeficiency virus type 1 group M subtype B, UniProt P04585)", "gag-pol protease": "Gag-Pol polyprotein, protease (gag-pol, Human immunodeficiency virus type 1 group M subtype B, UniProt P04585)", "note": "Protocols differ between the studies behind these lines."}
{"SMILES": "C[C@H](Cn1cnc2c(N)ncnc21)OCP(=O)(O)O", "target": "gag-pol reverse transcriptase", "quantity": "IC50", "value": "950 nM"}
{"SMILES": "CCCc1c2c(nc3c1c(C#N)cn3C1CCCCC1)CCC2=O", "target": "gag-pol reverse transcriptase", "technique": "FRET", "quantity": "IC50", "value": "> 100000 nM"}
{"SMILES": "CC(C)C[C@H]1C(OC(C)(C)C)=CC(=O)N1[C@H]1CCN(C2=CC(=O)NC2Cc2ccccc2)C1 (stereo partly shown)", "target": "gag-pol protease", "technique": "fluorescence", "quantity": "IC50", "value": "516000 nM"}
{"SMILES": "COc1ccc2c(c1)OCCCCCCCCCN(C[C@@H](O)[C@H](Cc1ccccc1)NC(=O)O[C@H]1CO[C@H]3OCC[C@H]31)S2(=O)=O", "target": "gag-pol protease", "quantity": "Ki", "value": "< 0.7 nM"}
{"SMILES": "O=C(O)Cc1ccc(O)c(O)c1", "target": "Gag-Pol polyprotein, integrase (gag-pol, Human immunodeficiency virus type 1 group M subtype B, UniProt P04585)", "quantity": "IC50", "value": "> 25000 nM"}
{"SMILES": "CC(C)CN(C[C@@H](O)[C@H](Cc1ccccc1)NC(=O)O[C@H]1CCO[C@H]2OCC[C@H]21)S(=O)(=O)c1ccc(C(=O)O)cc1", "target": "gag-pol protease", "quantity": "Ki", "value": "0.0076 nM"}
{"SMILES": "C=CCn1cc(C#N)c2cc(C#N)cnc21", "target": "gag-pol reverse transcriptase", "technique": "FRET", "quantity": "IC50", "value": "> 100000 nM"}
{"SMILES": "C=CCCOc1ccc(C[C@H](NC(=O)c2cccc(O)c2CCC=C)[C@H](O)CN(CC(C)C)S(=O)(=O)c2ccc(OC)cc2)cc1", "target": "gag-pol protease", "quantity": "Ki", "value": "7 nM"}
{"SMILES": "CC1(C)CC(=O)c2cc3c(C#N)cn(Cc4ccccc4)c3nc2C1", "target": "gag-pol reverse transcriptase", "technique": "FRET", "quantity": "IC50", "value": "> 10000 nM"}
{"SMILES": "C=CCCCCOc1ccc(C[C@H](NC(=O)c2cccc(O)c2CCC=C)[C@H](O)CN(CC(C)C)S(=O)(=O)c2ccc(OC)cc2)cc1", "target": "gag-pol protease", "quantity": "Ki", "value": "30 nM"}
{"SMILES": "CC(C)C[C@H]1C(N2CC[C@H](N3C(=O)C=C(OC(C)(C)C)[C@@H]3C)C2)=CC(=O)N1[C@H]1CCN(C2=CC(=O)N[C@H]2Cc2ccccc2)C1", "target": "gag-pol protease", "technique": "fluorescence", "quantity": "IC50", "value": "54900 nM"}
{"SMILES": "Cc1ccc(-c2cnc3c(c2)c(C#N)cn3Cc2ccccc2)cc1", "target": "gag-pol reverse transcriptase", "technique": "FRET", "quantity": "IC50", "value": "> 100000 nM"}
{"SMILES": "COc1ccc(S(=O)(=O)N(CC(C)C)C[C@@H](O)[C@@H]2Cc3ccc(cc3)OCC=CCCc3c(O)cccc3C(=O)N2)cc1", "target": "gag-pol protease", "quantity": "Ki", "value": "0.2 nM"}
